The source made the active and inactive calls. The rule behind the calls is not given here.
Columns and labels:
D(2) dopamine receptor = D(2) dopamine receptor (Rattus norvegicus, UniProt P61169); experiment: Displacement of [3H]YM-09151-2 from rat striatum D2 receptor
[1] = biological target: T1, 5-hydroxytryptamine receptor 1A (Homo sapiens, UniProt P08908); experiment: Agonist activity at human 5HT1A receptor in HeLa cells assessed as stimulation of [35S]GTP-gamma-S binding; assay type: functional, cell-based
T1 sequence (P08908 whole entry): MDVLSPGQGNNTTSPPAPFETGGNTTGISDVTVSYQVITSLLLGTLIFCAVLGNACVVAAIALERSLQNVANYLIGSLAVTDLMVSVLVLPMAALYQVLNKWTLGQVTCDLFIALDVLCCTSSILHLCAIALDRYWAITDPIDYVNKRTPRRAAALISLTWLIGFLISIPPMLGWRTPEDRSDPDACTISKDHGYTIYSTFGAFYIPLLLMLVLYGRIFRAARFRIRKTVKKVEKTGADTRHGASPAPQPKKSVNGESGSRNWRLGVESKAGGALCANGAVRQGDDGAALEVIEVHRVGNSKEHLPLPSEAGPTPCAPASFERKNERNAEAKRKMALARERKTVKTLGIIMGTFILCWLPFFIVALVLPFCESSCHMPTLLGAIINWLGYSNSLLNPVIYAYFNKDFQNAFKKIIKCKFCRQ
Procedure, shortened: (§1)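 Membranes from HeLa cells expressing human 5-HT1A, prepared by homogenisation and 40 000 g spins in Hepes/EDTA, incubated with compound 1 h at 30 °C. [35S]GTPγS added at 0.1 nM final, then 30 min at 30 °C. Filtration and scintillation counting. Six concentrations from 10^-10 to 10^-5 M, triplicate, three experiments.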

[2] = biological target: T2, 5-hydroxytryptamine receptor 1A (Homo sapiens) (UniProt P08908); experiment: Agonist activity at human 5HT1A receptor in HeLa cells assessed as stimulation of [35S]GTPgammaS binding relative to serotonin; assay type: functional, cell-based; procedure, shortened: as §1
T2 sequence (whole entry): T1 sequence (P08908 whole entry)

[3] = biological target: T3, 5-hydroxytryptamine receptor 1A (Rattus norvegicus, UniProt P19327); experiment: Displacement of [3H]OH-DPAT from rat cortex 5HT1A receptor
T3 sequence (P19327 whole entry): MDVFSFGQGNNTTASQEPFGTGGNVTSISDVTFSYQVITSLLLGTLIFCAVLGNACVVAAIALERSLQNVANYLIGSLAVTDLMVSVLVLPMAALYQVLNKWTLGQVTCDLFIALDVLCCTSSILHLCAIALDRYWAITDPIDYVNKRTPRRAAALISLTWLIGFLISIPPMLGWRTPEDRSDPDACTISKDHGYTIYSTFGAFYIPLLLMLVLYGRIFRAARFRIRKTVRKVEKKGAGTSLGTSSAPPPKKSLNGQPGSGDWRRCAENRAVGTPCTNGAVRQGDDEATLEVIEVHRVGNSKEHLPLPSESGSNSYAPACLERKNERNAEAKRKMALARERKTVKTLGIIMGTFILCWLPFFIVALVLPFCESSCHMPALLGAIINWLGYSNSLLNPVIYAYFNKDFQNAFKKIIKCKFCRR

Rattus norvegicus [4] = experiment: Normalizing effect on methylphenidate-induced behaviours in ip dosed rat after 30 min; assay type: functional; conditions: for ED50: 0.5 h
Procedure, shortened: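 Rats given methylphenidate 40 mg/kg i.p. plus compound i.p. (10 mL/kg; doses as free base), seven per dose. Over 10 min starting 30 min after injection, locomotion, rearing, sniffing, gnawing and licking scored in 10 s observations repeated 10 times. Normalization judged against saline and methylphenidate controls.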

[5] = biological target: 5-hydroxytryptamine receptor 2A (Rattus norvegicus, UniProt P14842); experiment: Displacement of [3H]ketanserin from rat cortex 5HT2A receptor
Sequence of 5-hydroxytryptamine receptor 2A (P14842 whole entry): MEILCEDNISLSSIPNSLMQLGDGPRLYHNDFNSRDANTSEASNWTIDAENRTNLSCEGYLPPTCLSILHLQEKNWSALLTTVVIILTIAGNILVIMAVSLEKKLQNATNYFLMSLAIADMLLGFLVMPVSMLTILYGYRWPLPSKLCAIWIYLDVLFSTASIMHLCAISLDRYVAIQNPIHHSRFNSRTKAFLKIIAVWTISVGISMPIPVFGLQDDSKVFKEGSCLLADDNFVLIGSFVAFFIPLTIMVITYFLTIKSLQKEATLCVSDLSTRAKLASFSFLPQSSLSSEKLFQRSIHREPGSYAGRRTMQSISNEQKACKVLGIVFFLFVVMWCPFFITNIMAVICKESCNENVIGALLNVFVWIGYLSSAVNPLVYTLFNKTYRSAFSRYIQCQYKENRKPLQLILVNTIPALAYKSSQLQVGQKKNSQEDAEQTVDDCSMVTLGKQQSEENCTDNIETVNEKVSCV

Rattus norvegicus [6] = experiment: Induction of catalepsy in ip dosed rat after 60 min by crossed-leg position test; assay type: functional; conditions: 1 h
Procedure, shortened: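 Rats dosed i.p. (10 mL/kg; doses as free base), seven per dose. From 60 min, hind limbs crossed over the ipsilateral forelimbs and time held recorded, up to 30 s. Repeated at 3 and 6 min and the three trials averaged. Incidence taken as catalepsy lasting 30 s.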

Rattus norvegicus [7] = experiment: Induction of lower lip retraction in ip dosed rat after 15 min; assay type: functional; conditions: 0.25 h
Procedure, shortened: (§2)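 Rats given compound i.p. (10 mL/kg; doses as free base), five per dose, observed individually for 10 min from 15 min post-injection. LLR scored present if uninterrupted for ≥3 s, in 10 cycles; response was ≥1 positive score. FBP scored present only if seen over the whole period.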

[8] = biological target: D(2) dopamine receptor (Rattus norvegicus) (UniProt P61169)
Sequence of D(2) dopamine receptor (Rattus norvegicus) (P61169 whole entry): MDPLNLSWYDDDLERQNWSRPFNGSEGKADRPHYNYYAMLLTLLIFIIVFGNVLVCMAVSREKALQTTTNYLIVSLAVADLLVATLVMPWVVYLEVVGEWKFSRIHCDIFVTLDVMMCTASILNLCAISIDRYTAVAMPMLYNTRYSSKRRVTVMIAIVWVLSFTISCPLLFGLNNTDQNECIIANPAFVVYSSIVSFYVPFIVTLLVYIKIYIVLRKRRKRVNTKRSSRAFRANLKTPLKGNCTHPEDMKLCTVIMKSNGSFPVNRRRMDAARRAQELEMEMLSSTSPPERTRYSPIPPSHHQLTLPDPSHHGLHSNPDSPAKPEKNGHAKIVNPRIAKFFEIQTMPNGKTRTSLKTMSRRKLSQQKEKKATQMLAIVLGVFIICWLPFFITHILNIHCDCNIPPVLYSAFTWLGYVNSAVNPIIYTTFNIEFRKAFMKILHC

Rattus norvegicus [9] = experiment: Induction of forepaw treading in rat at 40 mg/kg, ip; assay type: functional, organism-based; parameters: dose 40 mg/kg
Rattus norvegicus [10] = experiment: Ratio of ED50 for LLR induction to ED50 for normalization in ip dosed rat; assay type: functional
Rattus norvegicus [11] = experiment: Ratio of ED50 for catalepsy induction to ED50 for normalization in ip dosed rat; assay type: functional
Rattus norvegicus [12] = experiment: Induction of flat body posture in ip dosed rat after 15 min; assay type: functional; conditions: 0.25 h; procedure, shortened: as §2

Sequence of D(2) dopamine receptor (P61169 whole entry): as above

Structure (SMILES)	Ki (D(2) dopamine receptor) [µM]	EC50 [1] [µM]	Emax [2] [%]	Ki [3] [µM]	Activity (Rattus norvegicus [4])	Ki [5] [µM]	ED50 (Rattus norvegicus [6]) [mg/kg]	ED50 (Rattus norvegicus [4]) [mg/kg]	ED50 (Rattus norvegicus [7]) [mg/kg]	pKb [8]	Activity (Rattus norvegicus [9])	Ratio ED50 (Rattus norvegicus [10])	Ratio ED50 (Rattus norvegicus [11])	ED50 (Rattus norvegicus [12]) [mg/kg]
C1=C(c2cncc(CNCCOc3cccc4c3OC3(CC3)C4)c2)CCC1	0.000447	0.00263	78.5	0.00363	Active									
CC(C)Oc1ccccc1OCCNCc1cccc(C2CCCC2)c1	0.000562	0.195	71.2	0.0166		0.302								
CC(C)Oc1ccccc1OCCNCc1cccc(C2=CCCCC2)c1	0.00155	0.0468	69.8	0.0123		0.191								
C1=C(c2cccc(CNCCOc3cccc4c3OCO4)c2)CCC1	0.00257	0.135	70.7	0.0209										
CCC1(C)Cc2cccc(OCCNCc3cccc(C4=CCCC4)c3)c2O1 (stereo unspecified)	0.0115	0.0324	77.7	0.0055	Active									
CC(C)Oc1ccccc1OCCNCc1cccc(-c2ccccc2)c1	0.000195	1.41	73.9	0.0263		0.724								
CC1(C)COc2c(OCCNCc3cccc(C4=CCCC4)c3)cccc21	0.000813	0.112	72.4	0.0427	Active									
O=C(CCCN1CCC(O)(c2ccc(Cl)cc2)CC1)c1ccc(F)cc1 [HALOPERIDOL]							0.3	0.31						
Fc1ccc(-c2cncc(CNC[C@H]3CCc4ccccc4O3)c2)cc1 [SARIZOTAN]	0.0191	0.0776	66.5	0.00224		2.14								
C1=C(c2cccc(CNCCOc3cccc4c3OCCO4)c2)CCC1	0.000776	0.00646	68.9	0.0017	Active									
CC1(C)Cc2cccc(OCCNCc3cncc(C4=CCCC4)c3)c2O1	0.000275	0.00288	72.4	0.000955			> 40	0.29	1.8	9.29	inactive	6.2	>137	4.7
CC(C)Oc1ccccc1OCCNCc1cccc(C2=CCCC2)c1	0.000501	0.0692	54	0.0295		0.646								
Fc1ccc(-c2cncc(CN3CCN(c4cccc5c4OCCO5)CC3)c2)cc1 [ADOPRAZINE]		0.00589	45.3	0.00229		0.724	> 40	1.4	0.32	7.81				1.7
CC(C)Oc1ccccc1OCCNCc1cccc(-c2cccs2)c1	0.000562	> 10		0.0468		0.562								
CC1(C)Oc2cccc(OCCNCc3cccc(C4=CCCC4)c3)c2O1	0.00123	0.0245	90.6	0.00955	Active									
CCCN(CCC)C1CCc2cccc(O)c2C1 (stereo unspecified) [8-OH-DPAT]			82				> 10	> 10	0.09					0.28
CC(C)Oc1ccccc1OCCNCc1cccc(-c2ccco2)c1	0.000339	> 10		0.0676		0.372								
C1=C(c2cccc(CNCCOc3cccc4c3OC3(CC3)C4)c2)CCC1	0.00112	0.0339	93.8	0.00617	Active									
CC1(C)Cc2cccc(OCCNCc3cccc(C4=CCCC4)c3)c2O1	0.000417	0.01	85.6	0.00575			> 40	1.1	8.3	8.29	inactive	7.5	>36	32
CC(C)Oc1ccccc1OCCNCc1cccc(C2=CCCCCC2)c1	0.00309	1.55	86.5	0.0229		1.05								
O=c1[nH]c2cccc(N3CCN(Cc4cccc(-c5ccccc5)c4)CC3)c2o1 [BIFEPRUNOX]	0.00155	0.324	60.8	0.0646		3.31								
CC(C)Oc1ccccc1OCCNCc1cccc(C2CC2)c1	0.000603	> 10		0.0617		0.11								
CC(C)Oc1ccccc1OCCNCc1cccc(-c2ccsc2)c1	0.000275	0.0676	47.7	0.0347		0.347								

Reference: ChEMBL document CHEMBL1141420, “Towards a new generation of potential antipsychotic agents combining D2 and 5-HT1A receptor activities” (J Med Chem, 2007)
